ChEMBL document CHEMBL1144690, “Isolation of cytotoxic metabolites from targeted peruvian amazonian medicinal plants” (2008)
In brackets after ≈: the same amount, converted by molar mass. Activity calls are given as the source filed them. No cut-off for these calls is given here.

How the values were obtained:
HT-29 = test: Cytotoxicity against human HT29 cells; assay type: functional
Procedure, shortened: (§1)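 Cells in 96-well plates exposed to serial dilutions of test sample (maximum 62.5 µg/mL for crude extract and fractions) or solvent-dilution controls for 48 h at 37 °C. Growth measured colorimetrically by sulforhodamine B staining, with percent inhibition taken against controls. GI50 is the concentration giving 50% absorbance reduction versus solvent controls, obtained by linear regression.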

PC-3 = test: Cytotoxicity against human PC3 cells; assay type: functional; procedure, shortened: as §1
M14 = test: Cytotoxicity against human M14 cells; assay type: functional; procedure, shortened: as §1
K562 = test: Cytotoxicity against human K562 cells; assay type: functional; procedure, shortened: as §1
[1] = system: Mycobacterium tuberculosis; test: Antimicrobial activity against Mycobacterium tuberculosis H37Rv at 25 ug/ml; assay type: functional, organism-based
DU-145 = test: Cytotoxicity against human DU145 cells; assay type: functional; procedure, shortened: as §1
NCI-H460 = test: Cytotoxicity against human H460 cells; assay type: functional; procedure, shortened: as §1
MCF7 = test: Cytotoxicity against human MCF7 cells; assay type: functional; procedure, shortened: as §1
Vero = test: Cytotoxicity against african green monkey Vero cells; assay type: functional; conditions: Chlorocebus sabaeus; procedure, shortened: as §1
ME-180 = test: Cytotoxicity against human ME180 cells; assay type: functional; procedure, shortened: as §1
[2] = system: Mycobacterium tuberculosis; test: Antimicrobial activity against Mycobacterium tuberculosis H37Rv; assay type: functional
Procedure, shortened: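 Tetrazolium microplate assay (TEMA) run in vitro against the drug-sensitive M. tuberculosis H37Rv strain.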

COc1ccc(CCC(=O)c2c(O)cc(O)cc2OC)cc1
GI50 (HT-29): 35.5 µg/mL (≈ 117 µM)
GI50 (PC-3): 46.3 µg/mL (≈ 153 µM)
GI50 (M14): 40.3 µg/mL (≈ 133 µM)
GI50 (K562): 7.4 µg/mL (≈ 24.5 µM)
Activity [1]: inactive
GI50 (DU-145): 41.7 µg/mL (≈ 138 µM)
GI50 (NCI-H460): 44.7 µg/mL (≈ 148 µM)
GI50 (MCF7): 22.9 µg/mL (≈ 75.7 µM)
GI50 (Vero): 40.4 µg/mL (≈ 134 µM)

C[C@]12C=C[C@@]3(CC[C@H]4[C@@](C)(CCC[C@@]4(C)C(=O)O)[C@@H]3CC1)C2 [MONOGINOIC ACID]
GI50 (K562): > 62.5 µg/mL

Cc1cc(O)c2c(c1)C(=O)c1cccc(O)c1C2=O [CHRYSOPHANOL]
GI50 (HT-29): > 62.5 µg/mL
GI50 (PC-3): > 62.5 µg/mL
GI50 (ME-180): > 62.5 µg/mL
GI50 (M14): > 62.5 µg/mL
GI50 (K562): > 62.5 µg/mL
Activity [1]: inactive
GI50 (DU-145): > 62.5 µg/mL
GI50 (NCI-H460): > 62.5 µg/mL
GI50 (MCF7): > 62.5 µg/mL
GI50 (Vero): > 62.5 µg/mL

CCCCCCCCCCCCCC(=O)O[C@@H]1[C@@H](C)[C@@]2(O)[C@@H](C=C(CO)C[C@]3(O)C(=O)C(C)=C[C@@H]23)[C@@H]2C(C)(C)[C@]12OC(C)=O [PHORBOL MYRISTATE ACETATE]
GI50 (K562): 0.00012 µg/mL

C=C(C)[C@@H]1CC[C@]2(C(=O)O)CC[C@]3(C)[C@H](CC[C@@H]4[C@@]5(C)CC[C@H](O)C(C)(C)[C@@H]5CC[C@]43C)[C@@H]12 [BETULINIC ACID]
GI50 (HT-29): 30.9 µg/mL (≈ 67.7 µM)
GI50 (PC-3): 31.3 µg/mL (≈ 68.5 µM)
GI50 (ME-180): 27.8 µg/mL (≈ 60.9 µM)
GI50 (M14): 32.6 µg/mL (≈ 71.4 µM)
GI50 (K562): 10.8 µg/mL (≈ 23.6 µM)
Activity [1]: inactive
GI50 (DU-145): 35.3 µg/mL (≈ 77.3 µM)
GI50 (NCI-H460): 29.7 µg/mL (≈ 65 µM)
GI50 (MCF7): > 62.5 µg/mL
GI50 (Vero): 30.6 µg/mL (≈ 67 µM)

C/C=C1/CN2CC[C@@]34c5ccccc5N5/C=C6/[C@H]7C[C@@H]8N(CC[C@@]89c8ccccc8N(/C=C(/[C@H]1C[C@H]23)[C@H]54)[C@@H]69)C/C7=C/C [BISNORDIHYDROTOXIFERINE]
GI50 (HT-29): > 1 µg/mL
GI50 (PC-3): 2.1 µg/mL (≈ 3.8 µM)
GI50 (ME-180): 1.9 µg/mL (≈ 3.44 µM)
GI50 (M14): 1.6 µg/mL (≈ 2.89 µM)
GI50 (K562): < 1 µg/mL
MIC [2]: 12.5 µg/mL (≈ 22.6 µM)
GI50 (DU-145): 4.5 µg/mL (≈ 8.14 µM)
GI50 (NCI-H460): 1.6 µg/mL (≈ 2.89 µM)
GI50 (MCF7): 2 µg/mL (≈ 3.62 µM)
GI50 (Vero): 2.7 µg/mL (≈ 4.88 µM)

COc1cc(O)cc(O)c1C(=O)CCc1ccc2c(c1)OCO2
GI50 (HT-29): 27.6 µg/mL (≈ 87.3 µM)
GI50 (PC-3): 24.5 µg/mL (≈ 77.5 µM)
GI50 (M14): 23.4 µg/mL (≈ 74 µM)
GI50 (K562): 8.4 µg/mL (≈ 26.6 µM)
Activity [1]: inactive
GI50 (DU-145): 22.4 µg/mL (≈ 70.8 µM)
GI50 (NCI-H460): 27.4 µg/mL (≈ 86.6 µM)
GI50 (MCF7): 18.9 µg/mL (≈ 59.8 µM)
GI50 (Vero): 28.4 µg/mL (≈ 89.8 µM)

Cc1cc(O)c2c(c1)C(=O)c1ccc(O)c(O)c1C2=O
GI50 (HT-29): 6.5 µg/mL (≈ 24.1 µM)
GI50 (PC-3): 8.7 µg/mL (≈ 32.2 µM)
GI50 (ME-180): 13.2 µg/mL (≈ 48.8 µM)
GI50 (M14): 13.6 µg/mL (≈ 50.3 µM)
GI50 (K562): 12.5 µg/mL (≈ 46.3 µM)
Activity [1]: inactive
GI50 (DU-145): 7.9 µg/mL (≈ 29.2 µM)
GI50 (NCI-H460): 4.8 µg/mL (≈ 17.8 µM)
GI50 (MCF7): 7.3 µg/mL (≈ 27 µM)
